Assay results taken from ChEMBL document CHEMBL3352152, “Indolylmethylene benzo[h]thiazolo[2,3-b]quinazolinones: synthesis, characterization and evaluation of anticancer and antimicrobial activities” (Bioorg Med Chem Lett, 2014).
Each block holds one molecule with its values, some of them ahead of it.

Legend:
Candida albicans [1] = assay: Antifungal activity against Candida albicans MTCC 183 at 150 ug/ml after 48 hrs by agar well diffusion method; format: functional; details: MTCC 183, 48 h, read-out: IZ
Procedure, shortened: (§1)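 Antifungal screen by agar well diffusion against C. albicans, C. glabrata, A. niger and A. parasiticus. Clotrimazole was the standard drug. Activity was recorded as zone of inhibition (ZOI, mm).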

Aspergillus niger [2] = assay: Antifungal activity against Aspergillus niger MTCC 282 at 150 ug/ml after 48 hrs by agar well diffusion method; format: functional; details: MTCC 282, 48 h, read-out: IZ; procedure, shortened: as §1
Staphylococcus aureus [3] = assay: Antibacterial activity against Staphylococcus aureus MTCC 96 at 150 ug/ml after 24 hrs by agar well diffusion assay; format: functional; details: MTCC 96, 24 h, read-out: IZ
Procedure, shortened: (§2)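 Agar well diffusion screen against the two Gram-positive strains (S. aureus, S. pyogenes) and the two Gram-negative strains (P. aeruginosa, K. pneumoniae). Streptomycin was the reference drug. Activity was read as zone of inhibition (mm).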

Streptococcus pyogenes [4] = assay: Antibacterial activity against Streptococcus pyogenes MTCC 1926 at 150 ug/ml after 24 hrs by agar well diffusion assay; format: functional; details: MTCC 1926, 24 h, read-out: IZ; procedure, shortened: as §2
Nakaseomyces glabratus [5] = assay: Antifungal activity against Candida glabrata MTCC3019 at 150 ug/ml after 48 hrs by agar well diffusion method; format: functional; details: MTCC3019, 48 h, read-out: IZ; procedure, shortened: as §1
HepG2 = assay: Anticancer activity against human HepG2 cells assessed as cell viability after 48 hrs by MTT microcultured tetrazolium assay; format: functional, cell-based; details: HepG2, 48 h
Procedure, shortened: (§3)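 MTT-microcultured tetrazolium viability read-out in MCF-7 and HepG2 cells exposed to test samples. Surviving fraction was plotted against drug concentration to give survival curves, and IC50 was taken from these curves.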

Aspergillus parasiticus [6] = assay: Antifungal activity against Aspergillus parasiticus MTCC 8850 at 150 ug/ml after 48 hrs by agar well diffusion method; format: functional; details: MTCC 8850, 48 h, read-out: IZ; procedure, shortened: as §1
Klebsiella pneumoniae [7] = assay: Antibacterial activity against Klebsiella pneumoniae MTCC 109 at 150 ug/ml after 24 hrs by agar well diffusion assay; format: functional; details: MTCC 109, 24 h, read-out: IZ; procedure, shortened: as §2
MCF7 = assay: Anticancer activity against human MCF7 cells assessed as cell viability after 48 hrs by MTT microcultured tetrazolium assay; format: functional, cell-based; details: MCF7, 48 h; procedure, shortened: as §3
Pseudomonas aeruginosa [8] = assay: Antibacterial activity against Pseudomonas aeruginosa MTCC 4673 at 150 ug/ml after 24 hrs by agar well diffusion assay; format: functional; details: MTCC 4673, 24 h, read-out: IZ; procedure, shortened: as §2
Candida albicans [9] = assay: Antifungal activity against Candida albicans MTCC 183 at 30 ug/ml after 48 hrs by agar well diffusion method; format: functional; details: MTCC 183, 48 h, read-out: IZ; procedure, shortened: as §1
Aspergillus niger [10] = assay: Antifungal activity against Aspergillus niger MTCC 282 at 30 ug/ml after 48 hrs by agar well diffusion method; format: functional; details: MTCC 282, 48 h, read-out: IZ; procedure, shortened: as §1
Aspergillus parasiticus [11] = assay: Antifungal activity against Aspergillus parasiticus MTCC 8850 at 30 ug/ml after 48 hrs by agar well diffusion method; format: functional; details: MTCC 8850, 48 h, read-out: IZ; procedure, shortened: as §1
Nakaseomyces glabratus [12] = assay: Antifungal activity against Candida glabrata MTCC3019 at 30 ug/ml after 48 hrs by agar well diffusion method; format: functional; details: MTCC3019, 48 h, read-out: IZ; procedure, shortened: as §1
Staphylococcus aureus [13] = assay: Antibacterial activity against Staphylococcus aureus MTCC 96 at 30 ug/ml after 24 hrs by agar well diffusion assay; format: functional; details: MTCC 96, 24 h, read-out: IZ
Procedure, shortened: (§4)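 Agar well diffusion screen run in vitro against a bacterial panel: S. aureus and S. pyogenes (Gram-positive), P. aeruginosa and K. pneumoniae (Gram-negative). Streptomycin served as the reference standard drug.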

Klebsiella pneumoniae [14] = assay: Antibacterial activity against Klebsiella pneumoniae MTCC 109 at 30 ug/ml after 24 hrs by agar well diffusion assay; format: functional; details: MTCC 109, 24 h, read-out: IZ; procedure, shortened: as §4
Pseudomonas aeruginosa [15] = assay: Antibacterial activity against Pseudomonas aeruginosa MTCC 4673 at 30 ug/ml after 24 hrs by agar well diffusion assay; format: functional; details: MTCC 4673, 24 h, read-out: IZ; procedure, shortened: as §2
Streptococcus pyogenes [16] = assay: Antibacterial activity against Streptococcus pyogenes MTCC 1926 at 30 ug/ml after 24 hrs by agar well diffusion assay; format: functional; details: MTCC 1926, 24 h, read-out: IZ; procedure, shortened: as §2

IC50 (HepG2): 25.8 µM
IC50 (MCF7): 67.3 µM
Structure (SMILES): COc1ccc2c(c1)CCC1=C2N=c2s/c(=C\c3c[nH]c4ccccc34)c(=O)n2C1c1ccc(F)cc1 (stereo not drawn)
zone of inhibition at 150 µg/mL (Candida albicans [1]): 8 mm
zone of inhibition at 150 µg/mL (Aspergillus niger [2]): 10 mm
zone of inhibition at 150 µg/mL (Staphylococcus aureus [3]): 21 mm
zone of inhibition at 150 µg/mL (Streptococcus pyogenes [4]): 8 mm
zone of inhibition at 150 µg/mL (Nakaseomyces glabratus [5]): 8 mm
zone of inhibition at 150 µg/mL (Aspergillus parasiticus [6]): 10 mm
zone of inhibition at 150 µg/mL (Klebsiella pneumoniae [7]): 17 mm
zone of inhibition at 150 µg/mL (Pseudomonas aeruginosa [8]): 21 mm

Structure (SMILES): Clc1ccccc1C(c1ccccc1)(c1ccccc1)n1ccnc1 [CLOTRIMAZOLE]
zone of inhibition at 30 µg/mL (Candida albicans [9]): 24 mm
zone of inhibition at 30 µg/mL (Aspergillus niger [10]): 20 mm
zone of inhibition at 30 µg/mL (Aspergillus parasiticus [11]): 20 mm
zone of inhibition at 30 µg/mL (Nakaseomyces glabratus [12]): 22 mm

Structure (SMILES): CN[C@@H]1[C@H](O[C@H]2[C@H](O[C@H]3[C@H](O)[C@@H](O)[C@H](N=C(N)N)[C@@H](O)[C@@H]3N=C(N)N)O[C@@H](C)[C@]2(O)C=O)O[C@@H](CO)[C@H](O)[C@H]1O [STREPTOMYCIN]
zone of inhibition at 30 µg/mL (Staphylococcus aureus [13]): 22 mm
zone of inhibition at 30 µg/mL (Klebsiella pneumoniae [14]): 22 mm
zone of inhibition at 30 µg/mL (Pseudomonas aeruginosa [15]): 20 mm
zone of inhibition at 30 µg/mL (Streptococcus pyogenes [16]): 21 mm
